Data published in BindingDB's records for doi:10.1021/jm00189a004 (1979).

Target: Indolethylamine N-methyltransferase (Oryctolagus cuniculus, UniProt O97972)
Experiment: Inhibition of New Zealand white rabbit lung INMT using N-methyltryptamine as substrate after 60 to 90 mins by liquid scintillation counting in presence of S-methyl-[14C]adenosylmethionine
Summary of the method: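 Enzyme from male rabbit lung: homogenate in 0.15 M KCl with 10^-4 M DTT and EDTA, 50 000 g supernatant, 40-60% ammonium sulfate fraction dialysed (some runs further Sephadex G-150 purified). Incubation in potassium phosphate pH 7.9 with N-methyltryptamine and S-[methyl-14C]adenosylmethionine, test compound in water or 5% DMSO, 37 °C. Stopped with borate pH 10; 14C-DMT extracted into isoamyl alcohol.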

Chain of Indolethylamine N-methyltransferase (O97972 whole entry): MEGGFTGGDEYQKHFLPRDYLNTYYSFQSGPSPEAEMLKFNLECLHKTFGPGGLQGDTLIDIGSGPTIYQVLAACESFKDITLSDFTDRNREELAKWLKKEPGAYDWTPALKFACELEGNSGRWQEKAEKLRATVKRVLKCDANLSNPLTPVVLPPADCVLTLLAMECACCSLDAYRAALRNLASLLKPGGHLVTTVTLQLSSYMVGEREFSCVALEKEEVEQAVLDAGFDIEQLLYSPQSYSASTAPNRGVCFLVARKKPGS

C1CN=C2CCCN2C1
IC50: 38.7 µM
